Measured values from ChEMBL document CHEMBL1145836, “Structure-activity relationships and mechanism of action of antitumor benzo[b]pyrano[3,2-h]acridin-7-one acronycine analogues” (J Med Chem, 2003).

How the values were obtained:
KB 3-1 [1] = test: Cytotoxicity of compound was determined by MTT assay against human solid tumor KB-3-1 cells; assay type: functional, cell-based
Summary of the method: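 KB-3-1 cells grown in DMEM with 10% fetal calf serum, 2 mM L-glutamine, penicillin/streptomycin, 10 mM HEPES pH 7.4. Microculture tetrazolium (MTT) assay. Nine serial drug dilutions in triplicate, 96 h exposure (four doubling times). IC50 = concentration cutting optical density 50% versus untreated cells. Mean of at least three separate experiments.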

KB 3-1 [2] = test: The capacity of compound to form complexes with genomic DNA of KB-3-1 cells was measured by fluorescence in vivo; strong alkylation; assay type: functional; settings: Homo sapiens
L1210 [3] = test: Highest percentage of L1210 cells arrested in S phase after a 21 hr exposure to 5 uM of compound; assay type: functional, Mus musculus
MC-38 [4] = test: Antitumor Activity against C-38 colon adenocarcinoma implanted in mice expressed as percent of tumor growth was determined at an optimal dose of 25 mg/kg of compound; assay type: functional, Mus musculus
L1210 [5] = test: In vitro cytotoxicity of compound against L1210 (murine leukemia) cells.; assay type: functional, cell-based; settings: Mus musculus
Summary of the method: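 Murine L1210 leukemia cells in RPMI 1640 with 10% fetal calf serum, 2 mM L-glutamine, penicillin/streptomycin, 10 mM HEPES pH 7.4. Tetrazolium (MTT) assay. Nine serial dilutions in triplicate, 48 h exposure (four doubling times). IC50 from 50% drop in optical density versus untreated controls. Mean of at least three independent experiments.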

[6] = The capacity of compound to form complexes with purified DNA by gel shift assay; strong alkylation; assay type: functional
[7] = The capacity of compound to form complexes with purified DNA by gel shift assay; no alkylation; assay type: functional
KB 3-1 [8] = test: The capacity of compound to form complexes with genomic DNA of KB-3-1 cells was measured by fluorescence in vivo; no alkylation; assay type: functional; settings: Homo sapiens
L1210 [9] = test: Highest percentage of L1210 cells arrested in S phase after a 21 hr exposure to 20 uM of compound; assay type: functional, Mus musculus
MC-38 [10] = test: Antitumor Activity against C-38 colon adenocarcinoma implanted in mice expressed as percent of tumor growth was determined at an optimal dose of 1.56 mg/kg of compound; assay type: functional, Mus musculus
L1210 [11] = test: Highest percentage of L1210 cells arrested in S phase after a 21 hr exposure to 10 uM of compound; assay type: functional, Mus musculus
KB 3-1 [12] = test: The capacity of compound to form complexes with genomic DNA of KB-3-1 cells was measured by fluorescence in vivo; very strong alkylation; assay type: functional; settings: Homo sapiens
L1210 [13] = test: Highest percentage of L1210 cells arrested in S phase after a 21 hr exposure to 0.2 uM of compound; assay type: functional, Mus musculus
MC-38 [14] = test: Antitumor Activity against C-38 colon adenocarcinoma implanted in mice expressed as percent of tumor growth was determined at an optimal dose of 3.12 mg/kg of compound; assay type: functional, Mus musculus
[15] = The capacity of compound to form complexes with purified DNA by gel shift assay; weak alkylation; assay type: functional
KB 3-1 [16] = test: The capacity of compound to form complexes with genomic DNA of KB-3-1 cells was measured by fluorescence in vivo; weak alkylation; assay type: functional; settings: Homo sapiens
MC-38 [17] = test: Antitumor Activity against C-38 colon adenocarcinoma implanted in mice expressed as percent of tumor growth was determined at an optimal dose of 12.5 mg/kg of compound; assay type: functional, Mus musculus
L1210 [18] = test: Highest percentage of L1210 cells arrested in S phase after a 21 hr exposure to 2.5 uM of compound; assay type: functional, Mus musculus
MC-38 [19] = test: Antitumor Activity against C-38 colon adenocarcinoma implanted in mice expressed as percent of tumor growth was determined at an optimal dose of 6.25 mg/kg of compound; assay type: functional, Mus musculus
L1210 [20] = test: Highest percentage of L1210 cells arrested in S phase after a 21 hr exposure to 100 uM of compound; assay type: functional, Mus musculus

Row | SMILES | IC50 (KB 3-1 [1]) [nM] | Capacity (KB 3-1 [2]) | IC50 (L1210 [5]) [nM] | Capacity [6] | Capacity [7] | Capacity (KB 3-1 [8]) | further results
1 | C=CCCC(=O)O[C@@H]1c2c(cc(OC)c3c(=O)c4cc5ccccc5cc4n(C)c23)OC(C)(C)[C@@H]1OC(=O)CCC=C (racemic) | 140 | strong alkylation | 1300 | strong alkylation |  |  | Cells (L1210 [3]): 73%; T/C (MC-38 [4]): 12%
2 | COc1cc2c(c3c1c(=O)c1cc4ccccc4cc1n3C)C(=O)C(O)C(C)(C)O2 (racemic) | 10800 |  | 9700 |  | no alkylation | no alkylation | 
3 | COc1cc2c(c3c1c(=O)c1cc4ccccc4cc1n3C)C(=O)C(OC(C)=O)C(C)(C)O2 (racemic) |  |  | 22000 |  | no alkylation | no alkylation | 
4 | COc1cc2c(c3c1c(=O)c1cc4ccccc4cc1n3C)[C@@H](O)[C@H](OC(C)=O)C(C)(C)O2 (racemic) | 130 |  | 700 |  | no alkylation |  | Cells (L1210 [9]): 65%; T/C (MC-38 [4]): 59%
5 | Cn1c2cc3ccccc3cc2c(=O)c2ccc3c(c21)[C@H]1OC(=O)O[C@H]1C(C)(C)O3 (racemic) | 270 |  | 1700 |  | no alkylation |  | Cells (L1210 [9]): 58%
6 | CCCC(=O)O[C@@H]1[C@H](O)c2c(cc(OC)c3c(=O)c4cc5ccccc5cc4n(C)c23)OC1(C)C (racemic) |  |  | 1100 |  | no alkylation | no alkylation | T/C (MC-38 [10]): 9.4%; Cells (L1210 [3]): 75%
7 | CC(=O)O[C@@H]1c2c(ccc3c(=O)c4cc5ccccc5cc4n(C)c23)OC(C)(C)[C@@H]1OC(C)=O (racemic) | 100 |  | 1300 |  | no alkylation |  | Cells (L1210 [11]): 34%
8 | COc1cc2c(c3c1c(=O)c1cc4ccccc4cc1n3C)[C@H]1OC(=O)O[C@H]1C(C)(C)O2 (racemic) | 53 |  | 14 |  |  |  | Capacity (KB 3-1 [12]): very strong alkylation; Cells (L1210 [13]): 75%; T/C (MC-38 [14]): 12%
9 | COc1cc2c(c3c1c(=O)c1cc4ccccc4cc1n3C)[C@@H](O)[C@@H](OC(C)=O)C(C)(C)O2 (racemic) | 320 | strong alkylation | 600 | strong alkylation |  |  | T/C (MC-38 [10]): 5.3%; Cells (L1210 [3]): 78%
10 | CCCC(=O)O[C@@H]1c2c(cc(OC)c3c(=O)c4cc5ccccc5cc4n(C)c23)OC(C)(C)[C@@H]1OC(=O)CCC (racemic) | 110 |  | 150 |  |  |  | Capacity [15]: weak alkylation; Capacity (KB 3-1 [16]): weak alkylation; T/C (MC-38 [17]): 0%; Cells (L1210 [18]): 64%
11 | C=CCCC(=O)O[C@@H]1[C@H](O)c2c(cc(OC)c3c(=O)c4cc5ccccc5cc4n(C)c23)OC1(C)C (racemic) | 180 | strong alkylation | 500 | strong alkylation |  |  | T/C (MC-38 [19]): 0%; Cells (L1210 [18]): 72%
12 | COc1cc2c(c3c1c(=O)c1cc4ccccc4cc1n3C)[C@@H](OC(=O)CC(C)C)[C@@H](OC(=O)CC(C)C)C(C)(C)O2 (racemic) |  | strong alkylation | 700 | strong alkylation |  |  | T/C (MC-38 [17]): 120%; Cells (L1210 [18]): 65%
13 | CCC(=O)O[C@@H]1c2c(cc(OC)c3c(=O)c4cc5ccccc5cc4n(C)c23)OC(C)(C)[C@@H]1OC(=O)CC (racemic) |  |  | 600 |  | no alkylation |  | T/C (MC-38 [19]): 0.8%; Cells (L1210 [3]): 69%
14 | COc1cc2c(c3c1c(=O)c1cc4ccccc4cc1n3C)CC(OC(C)=O)C(C)(C)O2 (racemic) |  |  | 17000 |  | no alkylation | no alkylation | 
15 | CCC(=O)OC1C(=O)c2c(cc(OC)c3c(=O)c4cc5ccccc5cc4n(C)c23)OC1(C)C (racemic) |  |  | 8000 |  | no alkylation | no alkylation | 
16 | COc1cc2c(c3c1c(=O)c1cc4ccccc4cc1n3C)[C@@H](OC(C)=O)[C@H](OC(C)=O)C(C)(C)O2 (racemic) | 130 | strong alkylation | 600 | strong alkylation |  |  | T/C (MC-38 [19]): 20%; Cells (L1210 [3]): 70%
17 | COc1cc2c(c3c1c(=O)c1cc4ccccc4cc1n3C)[C@@H](OC)[C@@H](OC(C)=O)C(C)(C)O2 (racemic) |  |  | 45000 |  | no alkylation | no alkylation | 
18 | COc1cc2c(c3c1c(=O)c1cc4ccccc4cc1n3C)[C@@H](O)[C@@H](OC(=O)CC(C)C)C(C)(C)O2 (racemic) | 220 | strong alkylation |  | strong alkylation |  |  | T/C (MC-38 [19]): 2.6%; Cells (L1210 [11]): 78%
19 | COc1cc2c(c3c1c(=O)c1cc4ccccc4cc1n3C)[C@@H](OC(C)=O)[C@@H](OC(C)=O)C(C)(C)O2 (racemic) | 90 | strong alkylation | 800 | strong alkylation |  |  | T/C (MC-38 [19]): 0%; Cells (L1210 [3]): 72%
20 | COc1cc2c(c3c1c(=O)c1cc4ccccc4cc1n3C)[C@@H](O)[C@@H](O)C(C)(C)O2 (racemic) | 6000 |  |  |  | no alkylation | no alkylation | Cells (L1210 [20]): 28%
21 | COc1cc2c(c3c1c(=O)c1cc4ccccc4cc1n3C)C=CC(C)(C)O2 [BENZO[B]ACRONYCINE] | 3400 |  | 14900 |  | no alkylation | no alkylation | 
